Results from ChEMBL document CHEMBL4813982, “Novel pyrazolo[4,3-d]pyrimidine microtubule targeting agents (MTAs): Synthesis, structure-activity relationship, in vitro and in vivo evaluation as antitumor agents” (Bioorg Med Chem Lett, 2021).
pEC50, pIC50: −log10 of the molar value.

Experiments:
UACC-257 = assay: Growth inhibition of human UACC-257 cells incubated for 48 hrs by sulforhodamine B assay; assay type: functional
CCRF-CEM = assay: Growth inhibition of human CCRF-CEM cells incubated for 48 hrs by sulforhodamine B assay; assay type: functional
786-0 = assay: Growth inhibition of human 786-0 cells incubated for 48 hrs by sulforhodamine B assay; assay type: functional
HL-60(TB) = assay: Growth inhibition of human HL-60(TB) cells incubated for 48 hrs by sulforhodamine B assay; assay type: functional
MCF7 [1] = assay: Antiproliferative activity against human MCF7 cells; assay type: functional, cell-based
K562 = assay: Growth inhibition of human K562 cells incubated for 48 hrs by sulforhodamine B assay; assay type: functional
TK-10 = assay: Growth inhibition of human TK-10 cells incubated for 48 hrs by sulforhodamine B assay; assay type: functional
NCI-H460 = assay: Growth inhibition of human NCI-H460 cells incubated for 48 hrs by sulforhodamine B assay; assay type: functional
MOLT-4 = assay: Growth inhibition of human MOLT-4 cells incubated for 48 hrs by sulforhodamine B assay; assay type: functional
MCF7 [2] = assay: Potency index, ratio of EC50 of paclitaxel to EC50 of compound for antiproliferative activity against human MCF7 cells expressing TUBB3; assay type: functional
SF-539 = assay: Growth inhibition of human SF-539 cells incubated for 48 hrs by sulforhodamine B assay; assay type: functional
RXF 393 = assay: Growth inhibition of human RXF 393 cells incubated for 48 hrs by sulforhodamine B assay; assay type: functional
NCI-H322M = assay: Growth inhibition of human NCI-H322M cells incubated for 48 hrs by sulforhodamine B assay; assay type: functional
OVCAR-4 = assay: Growth inhibition of human OVCAR-4 cells incubated for 48 hrs by sulforhodamine B assay; assay type: functional
SK-OV-3 = assay: Growth inhibition of human SK-OV-3 cells incubated for 48 hrs by sulforhodamine B assay; assay type: functional
CAKI-1 = assay: Growth inhibition of human CAKI-1 cells incubated for 48 hrs by sulforhodamine B assay; assay type: functional
MDA-MB-468 = assay: Growth inhibition of human MDA-MB-468 cells incubated for 48 hrs by sulforhodamine B assay; assay type: functional
[3] = Resistance ratio of EC50 for antiproliferative activity against human MCF7 cells expressing TUBB3 to EC50 for antiproliferative activity against human MCF7 cells; assay type: functional
Method in brief: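 Resistance ratio: EC50 in MCF-7 cells overexpressing βIII-tubulin divided by EC50 in parental wild-type MCF-7 cells.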

HCT-29 = assay: Growth inhibition of […] incubated for 48 hrs by sulforhodamine B assay; assay type: functional
SK-MEL-28 = assay: Growth inhibition of human SK-MEL-28 cells incubated for 48 hrs by sulforhodamine B assay; assay type: functional
OVCAR-8 = assay: Antiproliferative activity against human OVCAR-8 cells; assay type: functional, cell-based
OVCAR-5 = assay: Growth inhibition of human OVCAR-5 cells incubated for 48 hrs by sulforhodamine B assay; assay type: functional
SNB-19 = assay: Growth inhibition of human SNB-19 cells incubated for 48 hrs by sulforhodamine B assay; assay type: functional
NCI-H522 = assay: Growth inhibition of human NCI-H522 cells incubated for 48 hrs by sulforhodamine B assay; assay type: functional
MCF7 [4] = assay: Antiproliferative activity against human MCF7 cells expressing TUBB3; assay type: functional, cell-based
HCT-15 = assay: Growth inhibition of human HCT-15 cells incubated for 48 hrs by sulforhodamine B assay; assay type: functional
A549 = assay: Growth inhibition of human A549 cells incubated for 48 hrs by sulforhodamine B assay; assay type: functional
M14 = assay: Growth inhibition of human M14 cells incubated for 48 hrs by sulforhodamine B assay; assay type: functional
UACC-62 = assay: Growth inhibition of human UACC-62 cells incubated for 48 hrs by sulforhodamine B assay; assay type: functional
MDA-MB-435 = assay: Growth inhibition of human MDA-MB-435 cells incubated for 48 hrs by sulforhodamine B assay; assay type: functional
BT-549 = assay: Growth inhibition of human BT-549 cells incubated for 48 hrs by sulforhodamine B assay; assay type: functional
COLO 205 = assay: Growth inhibition of human COLO 205 cells incubated for 48 hrs by sulforhodamine B assay; assay type: functional
NCI-H23 = assay: Growth inhibition of human NCI-H23 cells incubated for 48 hrs by sulforhodamine B assay; assay type: functional
PC-3 = assay: Growth inhibition of human PC-3 cells incubated for 48 hrs by sulforhodamine B assay; assay type: functional
A498 = assay: Growth inhibition of human A498 cells incubated for 48 hrs by sulforhodamine B assay; assay type: functional
ACHN = assay: Growth inhibition of human ACHN cells incubated for 48 hrs by sulforhodamine B assay; assay type: functional
HOP-92 = assay: Growth inhibition of human HOP-92 cells incubated for 48 hrs by sulforhodamine B assay; assay type: functional
RPMI-8226 = assay: Growth inhibition of human RPMI-8226 cells incubated for 48 hrs by sulforhodamine B assay; assay type: functional
MDA-MB-231 = assay: Growth inhibition of human MDA-MB-231 cells incubated for 48 hrs by sulforhodamine B assay; assay type: functional
SN12C = assay: Growth inhibition of human SN12C cells incubated for 48 hrs by sulforhodamine B assay; assay type: functional
SF-295 = assay: Growth inhibition of human SF-295 cells incubated for 48 hrs by sulforhodamine B assay; assay type: functional
LOX IMVI = assay: Growth inhibition of human LOX IMVI cells incubated for 48 hrs by sulforhodamine B assay; assay type: functional
EKVX = assay: Growth inhibition of human EKVX cells incubated for 48 hrs by sulforhodamine B assay; assay type: functional
SF-268 = assay: Growth inhibition of human SF-268 cells incubated for 48 hrs by sulforhodamine B assay; assay type: functional
T47D = assay: Growth inhibition of human T47D cells incubated for 48 hrs by sulforhodamine B assay; assay type: functional
NCI/ADR-RES = assay: Antiproliferative activity against human NCI/ADR-RES cells overexpressing Pgp; assay type: functional, cell-based
MCF7 [5] = assay: Potency index, ratio of EC50 of paclitaxel to EC50 of compound for antiproliferative activity against human MCF7 cells; assay type: functional
MCF7 [6] = assay: Growth inhibition of human MCF7 cells incubated for 48 hrs by sulforhodamine B assay; assay type: functional
UO-31 = assay: Growth inhibition of human UO-31 cells incubated for 48 hrs by sulforhodamine B assay; assay type: functional
SK-MEL-2 = assay: Growth inhibition of human SK-MEL-2 cells incubated for 48 hrs by sulforhodamine B assay; assay type: functional
NCI-H226 = assay: Growth inhibition of human NCI-H226 cells incubated for 48 hrs by sulforhodamine B assay; assay type: functional
[7] = Resistance ratio of IC50 for antiproliferative activity against human NCI/ADR-RES cells expressing Pgp to IC50 for antiproliferative activity against human OVCAR-8 cells; assay type: functional
Method in brief: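 Resistance ratio: IC50 in Pgp-overexpressing NCI/ADR-RES cells divided by IC50 in parental OVCAR-8 cells.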

## COc1ccc(N(C)c2nc(Cl)nc3cnn(C)c23)cc1
UACC-257
  GI50: 22.7 nM
CCRF-CEM
  GI50: 9.96 nM
786-0
  GI50: 13.2 nM
HL-60(TB)
  GI50: 11.2 nM
MCF7 [1]
  pEC50: 8.70
K562
  GI50: 6.46 nM
TK-10
  GI50: 16.3 nM
NCI-H460
  GI50: 4.52 nM
MOLT-4
  GI50: 19.9 nM
MCF7 [2]
  Ratio EC50: 600
SF-539
  GI50: 8.76 nM
RXF 393
  GI50: 8.75 nM
NCI-H322M
  GI50: 14.1 nM
OVCAR-4
  GI50: 12.9 nM
SK-OV-3
  GI50: 13.9 nM
CAKI-1
  GI50: 15.7 nM
MDA-MB-468
  GI50: 9.09 nM
[3]
  Ratio EC50: 1.1
HCT-29
  GI50: 7.6 nM
SK-MEL-28
  GI50: 17 nM
OVCAR-8
  pIC50: 8.05
OVCAR-5
  GI50: 11.8 nM
SNB-19
  GI50: 13.9 nM
NCI-H522
  GI50: 14.4 nM
MCF7 [4]
  pEC50: 8.48
HCT-15
  GI50: 5.14 nM
A549
  GI50: 12.7 nM
M14
  GI50: 10.6 nM
UACC-62
  GI50: 15.9 nM
MDA-MB-435
  GI50: 3.9 nM
BT-549
  GI50: 24.1 nM
COLO 205
  GI50: 9.78 nM
NCI-H23
  GI50: 11.9 nM
PC-3
  GI50: 10.7 nM
A498
  GI50: 13.4 nM
ACHN
  GI50: 8.4 nM
HOP-92
  GI50: 16 nM
RPMI-8226
  GI50: 15.3 nM
MDA-MB-231
  GI50: 14.3 nM
SN12C
  GI50: 15.8 nM
SF-295
  GI50: 11.4 nM
LOX IMVI
  GI50: 8.53 nM
EKVX
  GI50: 15.5 nM
SF-268
  GI50: 12.2 nM
T47D
  GI50: 16.4 nM
NCI/ADR-RES
  pIC50: 8.30
MCF7 [5]
  Ratio EC50: 100
MCF7 [6]
  GI50: 10.8 nM
UO-31
  GI50: 10 nM
SK-MEL-2
  GI50: 21 nM
NCI-H226
  GI50: 9.49 nM
[7]
  Ratio IC50: 0.55
